ChEMBL document CHEMBL1136049, “Synthesis of syn- and anti-1-amino-3-[18F]fluoromethyl-cyclobutane-1-carboxylic acid (FMACBC), potential PET ligands for tumor detection” (J Med Chem, 2002)

Key:
Rattus norvegicus [1] = species on record: Rattus norvegicus; experiment: Radioactivity distribution in liver of normal fischer rat after injection of anti-[18F]FMACBC after 60 min.; assay type: ADME, organism-based; settings: in vivo, 1 h
Method in brief: (§1)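 Male Fischer 344 rats (200–250 g), normal, fed ad libitum, given ~85 μCi of 18F tracer in 0.3 mL sterile water IV through a tail vein catheter. Anesthesia was ketamine:xylazine IM. Groups of four were killed at 5, 30, 60 and 120 min. Tissues were weighed and gamma-counted against dose standards, decay-corrected, and expressed as mean % injected dose per gram.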

Rattus norvegicus [2] = species on record: Rattus norvegicus; experiment: Radioactivity distribution in brain of tumor-bearing fischer rat after injection of anti-[18F]FMACBC after 120 min; assay type: ADME, organism-based; settings: in vivo, 2 h
Method in brief: (§2)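 Male Fischer 344 rats carrying intracranial rat 9L gliosarcoma, made by stereotaxic injection of 4 × 10^4 cells 17–19 days before. Awake restrained rats received ~35 μCi of 18F tracer in 0.3 mL sterile water IV by tail vein and were killed at 5, 60 or 120 min, n = 3–5. Tissues were weighed, gamma-counted, decay-corrected and expressed as % injected dose per gram.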

Rattus norvegicus [3] = species on record: Rattus norvegicus; experiment: Radioactivity distribution in pancreas of tumor-bearing fischer rat after injection of anti-[18F]FMACBC after 120 min; assay type: ADME, organism-based; settings: in vivo, 2 h
Method in brief: (§3)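 Male Fischer 344 rats with intracranial 9L gliosarcoma (4 × 10^4 cells stereotaxically implanted; used 17–19 days after implantation). About 35 μCi tracer in 0.3 mL sterile water was given by tail vein to awake, restrained rats. Rats were killed at 5, 60 or 120 min. Tissues, tumor and contralateral brain were weighed and gamma counted, decay-corrected, and expressed as %ID/g; n = 3–5 per time point.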

Rattus norvegicus [4] = species on record: Rattus norvegicus; experiment: Radioactivity distribution in blood of normal fischer rat after injection of anti-[18F]FMACBC after 120 min.; assay type: ADME, organism-based; settings: in vivo, 2 h; method in brief: as §1
Rattus norvegicus [5] = species on record: Rattus norvegicus; experiment: Radioactivity distribution in pancreas of normal fischer rat after injection of anti-[18F]FMACBC after 30 min.; assay type: ADME, organism-based; settings: in vivo, 0.5 h
Method in brief: (§4)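 Normal male Fischer 344 rats (200–250 g) were anesthetised with ketamine:xylazine i.m. and given about 85 μCi tracer in 0.3 mL sterile water via a tail vein catheter. Groups of four were killed at 5, 30, 60 and 120 min. Selected tissues were weighed and gamma counted with dose standards, decay-corrected, and expressed as mean %ID/g.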

Rattus norvegicus [6] = species on record: Rattus norvegicus; experiment: Radioactivity distribution in testis of normal fischer rat after injection of syn-[18F]-FMACBC after 5 min.; assay type: ADME, organism-based; settings: in vivo; method in brief: as §4
Rattus norvegicus [7] = species on record: Rattus norvegicus; experiment: Radioactivity distribution in muscle of normal fischer rat after injection of anti-[18F]FMACBC after 60 min.; assay type: ADME, organism-based, Muscle tissue; settings: in vivo, 1 h; method in brief: as §4
Rattus norvegicus [8] = species on record: Rattus norvegicus; experiment: Radioactivity distribution in kidney of normal fischer rat after injection of syn-[18F]-FMACBC after 5 min.; assay type: ADME, organism-based; settings: in vivo; method in brief: as §1
Rattus norvegicus [9] = species on record: Rattus norvegicus; experiment: Radioactivity distribution in heart of normal fischer rat after injection of anti-[18F]FMACBC after 30 min.; assay type: ADME, organism-based; settings: in vivo, 0.5 h; method in brief: as §1
Rattus norvegicus [10] = species on record: Rattus norvegicus; experiment: Radioactivity distribution in kidney of tumor-bearing fischer rat after injection of syn-[18F]-FMACBC after 120 min; assay type: ADME, organism-based; settings: in vivo, 2 h; method in brief: as §2
Rattus norvegicus [11] = species on record: Rattus norvegicus; experiment: Radioactivity distribution in heart of tumor-bearing fischer rat after injection of syn-[18F]-FMACBC after 5 min; assay type: ADME, organism-based; settings: in vivo; method in brief: as §2
Rattus norvegicus [12] = species on record: Rattus norvegicus; experiment: Radioactivity distribution in testis of normal fischer rat after injection of anti-[18F]FMACBC after 5 min.; assay type: ADME, organism-based; settings: in vivo; method in brief: as §4
Rattus norvegicus [13] = species on record: Rattus norvegicus; experiment: Radioactivity distribution in heart of tumor-bearing fischer rat after injection of anti-[18F]FMACBC after 120 min; assay type: ADME, organism-based; settings: in vivo, 2 h; method in brief: as §2
Rattus norvegicus [14] = species on record: Rattus norvegicus; experiment: Radioactivity distribution in bone of tumor-bearing fischer rat after injection of anti-[18F]FMACBC after 120 min; assay type: ADME, organism-based, Bone element; settings: in vivo, 2 h; method in brief: as §2
Rattus norvegicus [15] = species on record: Rattus norvegicus; experiment: Radioactivity distribution in lung of tumor-bearing fischer rat after injection of anti-[18F]FMACBC after 5 min; assay type: ADME, organism-based; settings: in vivo; method in brief: as §3
Rattus norvegicus [16] = species on record: Rattus norvegicus; experiment: Radioactivity distribution in brain of normal fischer rat after injection of anti-[18F]FMACBC after 120 min.; assay type: ADME, organism-based; settings: in vivo, 2 h; method in brief: as §1
Rattus norvegicus [17] = species on record: Rattus norvegicus; experiment: Radioactivity distribution in pancreas of tumor-bearing fischer rat after injection of syn-[18F]-FMACBC after 60 min; assay type: ADME, organism-based; settings: in vivo, 1 h; method in brief: as §3
Rattus norvegicus [18] = species on record: Rattus norvegicus; experiment: Radioactivity distribution in liver of normal fischer rat after injection of anti-[18F]FMACBC after 5 min.; assay type: ADME, organism-based; settings: in vivo; method in brief: as §1
Rattus norvegicus [19] = species on record: Rattus norvegicus; experiment: Radioactivity distribution in pancreas of normal fischer rat after injection of anti-[18F]FMACBC after 60 min.; assay type: ADME, organism-based; settings: in vivo, 1 h; method in brief: as §4
Rattus norvegicus [20] = species on record: Rattus norvegicus; experiment: Radioactivity distribution in testis of normal fischer rat after injection of syn-[18F]-FMACBC after 120 min.; assay type: ADME, organism-based; settings: in vivo, 2 h; method in brief: as §4
Rattus norvegicus [21] = species on record: Rattus norvegicus; experiment: Radioactivity distribution in kidney of tumor-bearing fischer rat after injection of syn-[18F]-FMACBC after 60 min; assay type: ADME, organism-based; settings: in vivo, 1 h; method in brief: as §2
Rattus norvegicus [22] = species on record: Rattus norvegicus; experiment: Radioactivity distribution in blood of normal fischer rat after injection of syn-[18F]-FMACBC after 30 min.; assay type: ADME, organism-based; settings: in vivo, 0.5 h; method in brief: as §1
Rattus norvegicus [23] = species on record: Rattus norvegicus; experiment: Radioactivity distribution in muscle of normal fischer rat after injection of syn-[18F]-FMACBC after 120 min.; assay type: ADME, organism-based, Muscle tissue; settings: in vivo, 2 h; method in brief: as §4
Rattus norvegicus [24] = species on record: Rattus norvegicus; experiment: Radioactivity distribution in brain of normal fischer rat after injection of syn-[18F]-FMACBC after 30 min.; assay type: ADME, organism-based; settings: in vivo, 0.5 h; method in brief: as §1
Rattus norvegicus [25] = species on record: Rattus norvegicus; experiment: Radioactivity distribution in testis of normal fischer rat after injection of anti-[18F]FMACBC after 30 min.; assay type: ADME, organism-based; settings: in vivo, 0.5 h; method in brief: as §4
Rattus norvegicus [26] = species on record: Rattus norvegicus; experiment: Radioactivity distribution in muscle of tumor-bearing fischer rat after injection of syn-[18F]-FMACBC after 60 min; assay type: ADME, organism-based, Muscle tissue; settings: in vivo, 1 h; method in brief: as §3
Rattus norvegicus [27] = species on record: Rattus norvegicus; experiment: Radioactivity distribution in blood of tumor-bearing fischer rat after injection of syn-[18F]-FMACBC after 5 min; assay type: ADME, organism-based; settings: in vivo; method in brief: as §2
Rattus norvegicus [28] = species on record: Rattus norvegicus; experiment: Radioactivity distribution in blood of tumor-bearing fischer rat after injection of anti-[18F]FMACBC after 5 min; assay type: ADME, organism-based; settings: in vivo; method in brief: as §2
Rattus norvegicus [29] = species on record: Rattus norvegicus; experiment: Radioactivity distribution in pancreas of tumor-bearing fischer rat after injection of syn-[18F]-FMACBC after 5 min; assay type: ADME, organism-based; settings: in vivo; method in brief: as §3
Rattus norvegicus [30] = species on record: Rattus norvegicus; experiment: Radioactivity distribution in lung of tumor-bearing fischer rat after injection of syn-[18F]-FMACBC after 120 min; assay type: ADME, organism-based; settings: in vivo, 2 h; method in brief: as §3
Rattus norvegicus [31] = species on record: Rattus norvegicus; experiment: Radioactivity distribution in tumor of tumor-bearing fischer rat after injection of anti-[18F]FMACBC after 5 min; assay type: ADME, organism-based; settings: in vivo; method in brief: as §3
Rattus norvegicus [32] = species on record: Rattus norvegicus; experiment: Radioactivity distribution in tumor of tumor-bearing fischer rat after injection of anti-[18F]FMACBC after 60 min; assay type: ADME, organism-based; settings: in vivo, 1 h; method in brief: as §3
Rattus norvegicus [33] = species on record: Rattus norvegicus; experiment: Radioactivity distribution in kidney of normal fischer rat after injection of anti-[18F]FMACBC after 30 min.; assay type: ADME, organism-based; settings: in vivo, 0.5 h; method in brief: as §1
Rattus norvegicus [34] = species on record: Rattus norvegicus; experiment: Radioactivity distribution in lungs of normal fischer rat after injection of syn-[18F]-FMACBC after 5 min.; assay type: ADME, organism-based, Lung; settings: in vivo; method in brief: as §4
Rattus norvegicus [35] = species on record: Rattus norvegicus; experiment: Radioactivity distribution in bone of tumor-bearing fischer rat after injection of syn-[18F]-FMACBC after 120 min; assay type: ADME, organism-based, Bone element; settings: in vivo, 2 h; method in brief: as §2
Rattus norvegicus [36] = species on record: Rattus norvegicus; experiment: Radioactivity distribution in pancreas of normal fischer rat after injection of anti-[18F]FMACBC after 5 min.; assay type: ADME, organism-based; settings: in vivo; method in brief: as §4
Rattus norvegicus [37] = species on record: Rattus norvegicus; experiment: Radioactivity distribution in heart of tumor-bearing fischer rat after injection of syn-[18F]-FMACBC after 120 min; assay type: ADME, organism-based; settings: in vivo, 2 h; method in brief: as §2
Rattus norvegicus [38] = species on record: Rattus norvegicus; experiment: Radioactivity distribution in testis of tumor-bearing fischer rat after injection of syn-[18F]-FMACBC after 60 min; assay type: ADME, organism-based; settings: in vivo, 1 h; method in brief: as §3
Rattus norvegicus [39] = species on record: Rattus norvegicus; experiment: Radioactivity distribution in liver of normal fischer rat after injection of anti-[18F]FMACBC after 120 min.; assay type: ADME, organism-based; settings: in vivo, 2 h; method in brief: as §1
Rattus norvegicus [40] = species on record: Rattus norvegicus; experiment: Radioactivity distribution in liver of tumor-bearing fischer rat after injection of syn-[18F]-FMACBC after 120 min; assay type: ADME, organism-based; settings: in vivo, 2 h; method in brief: as §3
Rattus norvegicus [41] = species on record: Rattus norvegicus; experiment: Radioactivity distribution in heart of normal fischer rat after injection of syn-[18F]-FMACBC after 60 min.; assay type: ADME, organism-based; settings: in vivo, 1 h; method in brief: as §1

N[C@]1(C(=O)O)C[C@@H](CF)C1
ID/g (Rattus norvegicus [1]): 0.47% | ID/g (Rattus norvegicus [2]): 0.28% | ID/g (Rattus norvegicus [3]): 2.17% | ID/g (Rattus norvegicus [4]): 0.31% | ID/g (Rattus norvegicus [5]): 4.13% | ID/g (Rattus norvegicus [6]): 0.32% | ID/g (Rattus norvegicus [7]): 0.61% | ID/g (Rattus norvegicus [8]): 0.57% | ID/g (Rattus norvegicus [9]): 0.68% | ID/g (Rattus norvegicus [10]): 0.34% | ID/g (Rattus norvegicus [11]): 0.52% | ID/g (Rattus norvegicus [12]): 0.24% | ID/g (Rattus norvegicus [13]): 0.52% | ID/g (Rattus norvegicus [14]): 0.19% | ID/g (Rattus norvegicus [15]): 0.55% | ID/g (Rattus norvegicus [16]): 0.25% | ID/g (Rattus norvegicus [17]): 2.08% | ID/g (Rattus norvegicus [18]): 0.81% | ID/g (Rattus norvegicus [19]): 3.83% | ID/g (Rattus norvegicus [20]): 0.22% | ID/g (Rattus norvegicus [21]): 0.42% | ID/g (Rattus norvegicus [22]): 0.33% | ID/g (Rattus norvegicus [23]): 0.6% | ID/g (Rattus norvegicus [24]): 0.24% | ID/g (Rattus norvegicus [25]): 0.25% | ID/g (Rattus norvegicus [26]): 0.54% | ID/g (Rattus norvegicus [27]): 0.44% | ID/g (Rattus norvegicus [28]): 0.51% | ID/g (Rattus norvegicus [29]): 3.19% | ID/g (Rattus norvegicus [30]): 0.26% | ID/g (Rattus norvegicus [31]): 1.28% | ID/g (Rattus norvegicus [32]): 2.5% | ID/g (Rattus norvegicus [33]): 0.67% | ID/g (Rattus norvegicus [34]): 0.75% | ID/g (Rattus norvegicus [35]): 0.13% | ID/g (Rattus norvegicus [36]): 2.56% | ID/g (Rattus norvegicus [37]): 0.33% | ID/g (Rattus norvegicus [38]): 0.22% | ID/g (Rattus norvegicus [39]): 0.48% | ID/g (Rattus norvegicus [40]): 0.25% | ID/g (Rattus norvegicus [41]): 0.64%
